Measurements as given in ChEMBL document CHEMBL1135969, “Discovery of an opioid kappa receptor selective pure antagonist from a library of N-substituted 4beta-methyl-5-(3-hydroxyphenyl)morphans” (J Med Chem, 2002).

Columns and labels:
[1] = target: Opioid receptors; delta & kappa (Homo sapiens) (UniProt P41145+P41143); test: Selectivity ratio of Ki at delta opioid receptor to Ki at kappa opioid receptor; type: protein assay
[2] = target: Opioid receptors; mu & delta (Homo sapiens) (UniProt P41143+P35372); test: Selectivity ratio of Ki at mu opioid receptor to Ki at kappa opioid receptor; type: protein assay
Opioid receptors; mu & delta (Homo sapiens), sequence (P35372 whole entry, looked up): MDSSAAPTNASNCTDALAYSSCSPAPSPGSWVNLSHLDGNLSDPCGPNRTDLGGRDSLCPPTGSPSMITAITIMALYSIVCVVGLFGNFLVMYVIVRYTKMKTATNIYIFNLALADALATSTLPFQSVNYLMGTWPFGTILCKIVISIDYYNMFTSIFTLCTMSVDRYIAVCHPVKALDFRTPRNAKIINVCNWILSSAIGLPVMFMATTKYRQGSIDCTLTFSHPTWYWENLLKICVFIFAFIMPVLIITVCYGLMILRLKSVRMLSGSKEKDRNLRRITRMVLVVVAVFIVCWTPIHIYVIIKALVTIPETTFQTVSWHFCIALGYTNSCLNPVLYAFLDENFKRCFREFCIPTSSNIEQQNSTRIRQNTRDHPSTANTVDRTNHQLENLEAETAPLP
Opioid receptors; mu & delta (Homo sapiens), sequence (P41143 whole entry, looked up): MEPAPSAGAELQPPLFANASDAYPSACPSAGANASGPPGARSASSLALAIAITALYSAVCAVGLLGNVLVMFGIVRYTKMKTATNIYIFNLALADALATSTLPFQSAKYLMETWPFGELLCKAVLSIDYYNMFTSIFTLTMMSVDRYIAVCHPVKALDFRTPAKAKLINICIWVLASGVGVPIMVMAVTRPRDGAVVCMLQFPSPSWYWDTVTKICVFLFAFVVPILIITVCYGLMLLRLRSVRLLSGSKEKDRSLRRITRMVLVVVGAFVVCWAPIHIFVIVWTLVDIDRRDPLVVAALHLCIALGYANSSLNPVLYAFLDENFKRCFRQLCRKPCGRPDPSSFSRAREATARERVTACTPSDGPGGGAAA

Mu-type opioid receptor = Mu-type opioid receptor (Rattus norvegicus, UniProt P33535); test: Ability to displace [3H]DAMGO from Opioid receptor mu 1 of rat brain; type: tissue-based
Mu-type opioid receptor, sequence (P33535 whole entry): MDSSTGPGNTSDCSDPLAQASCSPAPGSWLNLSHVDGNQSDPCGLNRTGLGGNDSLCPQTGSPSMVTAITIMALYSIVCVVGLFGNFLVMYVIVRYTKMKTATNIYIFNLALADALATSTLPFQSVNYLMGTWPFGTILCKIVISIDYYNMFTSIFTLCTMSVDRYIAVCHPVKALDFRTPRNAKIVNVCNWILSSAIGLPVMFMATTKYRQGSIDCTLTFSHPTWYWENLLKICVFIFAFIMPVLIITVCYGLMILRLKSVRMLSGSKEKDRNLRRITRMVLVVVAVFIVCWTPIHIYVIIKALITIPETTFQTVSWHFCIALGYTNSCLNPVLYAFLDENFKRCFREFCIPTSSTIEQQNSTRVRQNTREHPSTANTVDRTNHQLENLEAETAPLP
Method in brief: (§1)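 Radioligand displacement binding giving Ki values. Rat brain tissue was used for the μ site (tritiated μ-selective ligand) and the δ site ([3H]DADLE, δ-selective). Guinea pig brain tissue was used for the κ site ([3H]U69,593, a κ-selective agonist).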

[3] = target: Kappa-type opioid receptor (Cavia porcellus, UniProt P41144); test: Ability to displace [3H]U-69593 from Opioid receptor kappa 1 of guinea pig brain
Kappa-type opioid receptor, sequence (P41144 whole entry): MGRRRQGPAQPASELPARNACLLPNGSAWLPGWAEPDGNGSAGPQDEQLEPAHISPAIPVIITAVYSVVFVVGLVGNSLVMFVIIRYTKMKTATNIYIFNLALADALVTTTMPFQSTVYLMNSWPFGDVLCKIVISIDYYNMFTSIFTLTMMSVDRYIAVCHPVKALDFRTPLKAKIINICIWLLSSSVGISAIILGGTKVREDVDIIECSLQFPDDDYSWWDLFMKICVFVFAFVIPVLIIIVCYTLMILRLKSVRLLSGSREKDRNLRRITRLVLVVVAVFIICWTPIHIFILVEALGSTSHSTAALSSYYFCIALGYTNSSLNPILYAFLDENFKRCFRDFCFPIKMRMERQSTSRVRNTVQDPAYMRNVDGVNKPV
Method in brief: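 Competitive radioligand binding in guinea pig brain tissue, using tritiated U69,593, a κ-selective agonist, as the displaced ligand. Affinity is reported as Ki.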

[4] = target: Delta-type opioid receptor (Rattus norvegicus, UniProt P33533); test: Ability to displace [3H]DADLE from Opioid receptor delta 1 of rat brain; type: tissue-based; method in brief: as §1
Delta-type opioid receptor, sequence (P33533 whole entry): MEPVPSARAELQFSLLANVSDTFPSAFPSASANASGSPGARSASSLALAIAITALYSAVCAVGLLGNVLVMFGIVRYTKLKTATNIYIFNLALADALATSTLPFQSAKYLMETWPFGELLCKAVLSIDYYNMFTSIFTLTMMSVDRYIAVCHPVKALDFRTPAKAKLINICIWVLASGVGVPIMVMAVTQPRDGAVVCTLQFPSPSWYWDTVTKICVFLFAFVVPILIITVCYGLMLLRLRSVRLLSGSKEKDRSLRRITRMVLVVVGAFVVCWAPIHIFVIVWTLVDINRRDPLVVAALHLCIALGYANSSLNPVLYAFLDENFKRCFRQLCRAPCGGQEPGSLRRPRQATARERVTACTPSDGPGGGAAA

[5] = target: Delta-type opioid receptor (Homo sapiens) (UniProt P41143); settings: CHO
Delta-type opioid receptor (Homo sapiens), sequence (P41143 whole entry): as the sequence (P41143 whole entry, looked up) above

[6] = target: Kappa-type opioid receptor (Homo sapiens) (UniProt P41145); settings: CHO
Kappa-type opioid receptor (Homo sapiens), sequence (P41145 whole entry): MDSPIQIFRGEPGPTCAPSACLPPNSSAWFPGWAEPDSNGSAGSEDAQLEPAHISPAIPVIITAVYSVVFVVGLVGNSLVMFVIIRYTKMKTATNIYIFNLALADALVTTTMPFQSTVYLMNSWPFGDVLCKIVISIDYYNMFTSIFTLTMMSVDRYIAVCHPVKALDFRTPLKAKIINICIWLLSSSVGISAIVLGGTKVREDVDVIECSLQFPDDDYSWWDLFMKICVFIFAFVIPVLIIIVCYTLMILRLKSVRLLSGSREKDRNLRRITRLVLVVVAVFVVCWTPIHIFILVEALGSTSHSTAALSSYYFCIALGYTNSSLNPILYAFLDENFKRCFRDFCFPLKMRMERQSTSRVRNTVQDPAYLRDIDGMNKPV

[7] = target: Mu-type opioid receptor (Homo sapiens) (UniProt P35372); settings: CHO
Mu-type opioid receptor (Homo sapiens), sequence (P35372 whole entry): as the sequence (P35372 whole entry, looked up) above

Opioid receptors; delta & kappa (Homo sapiens), sequence (P41143 whole entry, looked up): as the sequence (P41143 whole entry, looked up) above
Opioid receptors; delta & kappa (Homo sapiens), sequence (P41145 whole entry, looked up): as the sequence (P41145 whole entry) above

SMILES | Ratio [1] | Ratio [2] | Ki (Mu-type opioid receptor) [µM] | Ki [3] [µM] | Ki [4] [µM] | other results
CC1CN(CCCc2ccccc2)C2C[C@H](N)CC1(c1cccc(O)c1)C2 (single isomer, unassigned; (-)) [listing 1 of 2 here] | 0.1 | 0.03 |  |  |  | 
CC1CN(CCCc2ccccc2)C2C[C@H](N)CC1(c1cccc(O)c1)C2 (single isomer, unassigned; (+)) [listing 1 of 2 here] |  |  | 0.207 | 0.893 | 0.246 | 
CC1CN(CCCc2ccccc2)C2C[C@H](N)CC1(c1cccc(O)c1)C2 (single isomer, unassigned; (+)) [listing 2 of 2 here] | 0.27 | 0.23 |  |  |  | 
Oc1ccc2c3c1O[C@H]1c4[nH]c5c(c4C[C@@]4(O)[C@@H](C2)N(CC2CC2)CC[C@]314)C[C@@]1(O)[C@H]2Cc3ccc(O)c4c3[C@@]1(CCN2CC1CC1)[C@H]5O4 |  |  |  |  |  | Ke [5]: 4.6 nM; Ke [6]: 0.04 nM; Ke [7]: 19 nM
CC1CN(CCCc2ccccc2)C2C[C@H](N)CC1(c1cccc(O)c1)C2 (single isomer, unassigned; (-)) [listing 2 of 2 here] |  |  | 0.0033 | 0.122 | 0.0147 | 
